In experiment [1] the test system is A549. In words: Induction of apoptosis in human A549 cells at 3 uM by Annexin V-FITC/propidium iodide staining-based flow cytometric analysis. The format is functional, cell-based. Conditions: TDE = time-dependent effect. The procedure, abridged: (§1)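 A549 cells seeded at 1 × 10⁵ cells/well, exposed to 3 μM for 3, 6, 12 and 24 h. Then incubated in binding buffer and stained with Annexin V-FITC and PI for 20 min in the dark. Apoptotic cells were scored by fluorescence microscopy and flow cytometry. Three independent experiments, mean ± SD.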
On the technique in general: In flow cytometry, cells or beads pass a laser one at a time.

For experiment [2], the target named is RAC-alpha serine/threonine-protein kinase (Homo sapiens) (UniProt P31749). The experiment can be described thus: Modulation of AKT in human A549 cells assessed as decrease in cyclinD1 levels measured after 24 hrs in presence of Akt inhibitor-LY10249 by Western blot analysis. The format is cell-based. Put shortly: (§2)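 A549 cells pre-incubated for 30 min with 12.1 μM kinase inhibitor: SB203580 (p38), SP600125 (JNK), FR180204 (ERK) or LY10249 (Akt). Compound treatment followed for 24 h. Lysates (30 μg protein) analysed by 12% SDS-PAGE and nitrocellulose immunoblot with HRP detection. Three independent experiments, mean ± SD.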
RAC-alpha serine/threonine-protein kinase (Homo sapiens), sequence (P31749 whole entry): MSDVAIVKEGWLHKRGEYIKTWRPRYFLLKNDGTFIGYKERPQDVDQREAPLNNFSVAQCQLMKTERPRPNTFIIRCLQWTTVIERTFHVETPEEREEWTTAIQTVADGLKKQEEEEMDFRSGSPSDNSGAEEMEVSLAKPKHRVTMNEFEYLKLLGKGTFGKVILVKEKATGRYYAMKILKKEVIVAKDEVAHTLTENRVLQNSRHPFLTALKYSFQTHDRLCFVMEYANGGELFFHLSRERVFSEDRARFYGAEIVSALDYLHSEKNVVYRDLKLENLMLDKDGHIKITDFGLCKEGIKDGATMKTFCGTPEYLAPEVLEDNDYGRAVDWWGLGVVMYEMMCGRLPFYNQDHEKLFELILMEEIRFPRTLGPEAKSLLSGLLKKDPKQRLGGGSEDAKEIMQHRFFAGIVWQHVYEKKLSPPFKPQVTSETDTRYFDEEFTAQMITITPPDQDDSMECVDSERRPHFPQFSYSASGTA

Experiment [3] has as its system A549. The experiment can be described thus: Cell cycle arrest in human A549 cells assessed as decrease in CDK4/6 levels at 3 uM by Western blot analysis. Conditions: TDE = time-dependent effect. The format is functional, cell-based. The procedure, abridged:
(§3)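 A549 cells exposed to 3 μM for 3, 6, 12 or 24 h; where NAC is used, 10 mM NAC is added 30 min before 24 h treatment. Lysate protein (30 μg) is run on 12% SDS-PAGE, blotted to nitrocellulose, blocked in 5% milk, primary antibody overnight at 4°C, then HRP anti-IgG. β-actin loading control; densitometry; three independent experiments, mean ± SD.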

Experiment [4] has as its target MAP kinase p38 (Homo sapiens) (UniProt O15264+Q15759+Q16539+P53778). In words: Modulation of p38 MAPK in human A549 cells assessed as increase in cleaved caspase-3 level measured after 24 hrs in presence of p38 inhibitor SB203580 by Western blot analysis. Format: cell-based. Put shortly: as §2
Background: Immunoblotting shows a protein as a band on a membrane.

Experiment [5] deals with A549. In words: Induction of apoptosis in human A549 cells assessed as increase in cleaved PARP expression at 3 uM by Western blot analysis. The settings on record: TDE = time-dependent effect. The format is functional, cell-based. The procedure, abridged: as §3
For experiment [6], the system named is A549. The experiment can be described thus: Induction of apoptosis in human A549 cells assessed as late apoptotic cells at 3 uM after 24 hrs by Annexin V-FITC/propidium iodide staining-based flow cytometric analysis (reference value: 4.52%). The format is functional.
The target in experiment [7] is T1, c-Jun N-terminal kinase, JNK (Homo sapiens) (UniProt P45983+P53779+P45984). In words: Modulation of JNK in human A549 cells assessed as increase in cleaved caspase-3 measured after 24 hrs in presence of JNK inhibitor-SP600125 by Western blot analysis. The format is cell-based.
Experiment [8] addresses T1, c-Jun N-terminal kinase, JNK (Homo sapiens). In words: Activation of JNK phosphorylation in human A549 cells at 3 uM after 24 hrs in presence of NAC by Western blot analysis. The format is cell-based. The procedure, abridged: as §3
Experiment [9] has as its system A549. The experiment can be described thus: Induction of apoptosis in human A549 cells assessed as late apoptotic cells at 3 uM in presence of NAC by Annexin V-FITC/propidium iodide staining-based flow cytometric analysis (reference value: 0.22%). The format is functional.
Experiment [10] relates to A549. In words: Induction of apoptosis in human A549 cells assessed as nuclear condensation at 3 uM by Annexin V-FITC/propidium iodide staining-based flow cytometric analysis. The settings on record: TDE = time-dependent effect. The format is functional, cell-based. The procedure, abridged: as §1
The test system of experiment [11] is A549. The experiment can be described thus: Induction of apoptosis in human A549 cells assessed as increase in Bad levels at 3 uM after 24 hrs by Western blot analysis. The format is functional, cell-based. The procedure, abridged: as §3
The subject of experiment [12] is A549. The experiment can be described thus: Induction of apoptosis in human A549 cells assessed as late apoptotic cells at 3 uM after 12 hrs by Annexin V-FITC/propidium iodide staining-based flow cytometric analysis (reference value: 4.52%). Format: functional.
Experiment [13] has as its system A549. In words: Induction of apoptosis in human A549 cells assessed as early apoptotic cells at 3 uM after 24 hrs by Annexin V-FITC/propidium iodide staining-based flow cytometric analysis (reference value: 2.73%). Format: functional.
Experiment [14] concerns A549. In words: Induction of apoptosis in human A549 cells assessed as early apoptotic cells at 3 uM after 12 hrs by Annexin V-FITC/propidium iodide staining-based flow cytometric analysis (reference value: 2.73%). Format: functional.

SMILES strings stand for the structures. Activity calls are given as the source filed them. The rule behind the calls is not given here.

Take `CCCCCCCCCS(=O)(=O)C12OC1C(=O)c1c(OC)ccc(OC)c1C2=O` (stereo not drawn): the Activity result in the experiment on A549 [1] was “Tde”; in the experiment on A549 [3] it was “Tde”; in the experiment with A549 [5] it was “Tde”; with A549 [6] it was 1.89 - 12.93%; with A549 [9], 3.03%; with A549 [10] it was “Tde”. Further, the results for the Activity in the experiment on A549 [12], in the experiment with A549 [13] and in the experiment on A549 [14] were 7.87%, 24.66 - 30.02% and 16.92%, respectively. Moreover, the outcome (in [2]; in the experiment on A549 [11]) was Active. The outcome in experiment [4], in experiment [7] and in experiment [8] was inactive.

For `CCCS(=O)(=O)C12OC1C(=O)c1c(OC)ccc(OC)c1C2=O` (stereo not drawn), the Activity result in the experiment on A549 [1] was “Tde”; with A549 [3], “Tde”; in the experiment on A549 [5], “Tde”; with A549 [6] it was 6.31 - 8.05%; in the experiment on A549 [9], 2.67%; in the experiment on A549 [10] it was “Tde”. The figures for the Activity in the experiment on A549 [12], in the experiment with A549 [13] and in the experiment on A549 [14] were 0.2%, 48.76% and 35.37%, respectively. Moreover, the outcome (in experiment [2]; in the experiment with A549 [11]) was Active. Besides, the outcome in [4], in [7] and in experiment [8] was inactive.

Values taken from ChEMBL document CHEMBL4400568, “The design of 1,4-naphthoquinone derivatives and mechanisms underlying apoptosis induction through ROS-dependent MAPK/Akt/STAT3 pathways in human lung cancer cells” (Bioorg Med Chem, 2019).
